Common to all, as to format: functional
For experiment [1], the system named is Escherichia coli. The experiment is described as follows: Antimicrobial activity against Escherichia coli C600 2878 transconjugate expressing beta-lactamase VIM-19 by microdilution method. The gist of the method: (§1)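 MIC by dilution on Mueller-Hinton agar, inoculum 10^4 CFU per spot, interpreted by CA-SFM guidelines. Inhibitor combinations where tested: clavulanic acid 2 μg/ml, tazobactam 4 μg/ml, EDTA 0.4 mM. Transconjugants came from rifampin-resistant E. coli C600 selected on rifampin 300 μg/ml plus cefotaxime 0.5 μg/ml. Transformants came from electroporation into E. coli DH5α selected on cefotaxime 0.5 μg/ml.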

In experiment [2] the test system is Klebsiella pneumoniae. The experiment is described as follows: Antimicrobial activity against Klebsiella pneumoniae 6828 strain expressing beta-lactamase VIM-19 by microdilution method. The gist of the method: (§2)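 Clinical isolates from intensive care patients. MICs by dilution on Mueller-Hinton agar, inoculum 10^4 CFU per spot, read after growth and interpreted by CA-SFM guidelines. Where the line names an inhibitor, it was held at a fixed level: clavulanic acid 2 μg/ml, tazobactam 4 μg/ml, or EDTA 0.4 mM.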
In general terms: In broth dilution the organism is exposed to a series of concentrations in liquid medium.

The subject of experiment [3] is Providencia stuartii. As to the kind of experiment: Antimicrobial activity against Providencia stuartii 6858 strain expressing beta-lactamase VIM-19 by microdilution method in presence of 0.4 mM EDTA. A digest of the protocol:
as §2

In experiment [4] the test system is Klebsiella pneumoniae. As to the kind of experiment: Antimicrobial activity against Klebsiella pneumoniae 6828 strain expressing beta-lactamase VIM-19 by microdilution method in presence of 0.4 mM EDTA. The gist of the method:
as §2

The test system of experiment [5] is Escherichia coli. The experiment is described as follows: Antimicrobial activity against Escherichia coli DH5alpha 2878 transformant expressing beta-lactamase VIM-19 by microdilution method in presence of 0.4 mM EDTA. The gist of the method: as §1
Experiment [6] relates to Escherichia coli. As to the kind of experiment: Antimicrobial activity against Escherichia coli harbouring plasmid BK-CMV expressing beta-lactamase VIM-19 by microdilution method. The gist of the method:
as §1

Experiment [7] concerns Escherichia coli. The experiment is described as follows: Antimicrobial activity against Escherichia coli DH5alpha harbouring plasmid BK-VIM-19 expressing beta-lactamase VIM-19 by microdilution method in presence of 0.4 mM EDTA. A digest of the protocol: as §1
Experiment [8] relates to Escherichia coli. The experiment is described as follows: Antimicrobial activity against Escherichia coli harbouring plasmidBK-CMV expressing beta-lactamase VIM-19 […] in presence of 0.4 mM EDTA.
Experiment [9] concerns Klebsiella pneumoniae. As to the kind of experiment: Antimicrobial activity against Klebsiella pneumoniae 2878 strain expressing beta-lactamase VIM-19 […] in presence of 0.4 mM EDTA.
Experiment [10] has as its system Escherichia coli. As to the kind of experiment: Antimicrobial activity against Escherichia coli 2603 strain expressing beta-lactamase VIM-19 by microdilution method. The gist of the method: as §2
For experiment [11], the system named is Escherichia coli. The experiment is described as follows: Antimicrobial activity against Escherichia coli 138 expressing beta-lactamase VIM-19 by microdilution method in presence of 0.4 mM EDTA. The gist of the method:
as §1

The test system of experiment [12] is Escherichia coli. As to the kind of experiment: Antimicrobial activity against Escherichia coli DH5alpha 2878 transformant expressing beta-lactamase VIM-19 by microdilution method. The gist of the method:
as §1

Experiment [13] relates to Escherichia coli. As to the kind of experiment: Antimicrobial activity against Escherichia coli DH5alpha harbouring plasmid BK-VIM-19 expressing beta-lactamase VIM-19 by microdilution method. A digest of the protocol:
as §1

For experiment [14], the system named is Escherichia coli. As to the kind of experiment: Antimicrobial activity against Escherichia coli 138 expressing beta-lactamase VIM-19 by microdilution method. The gist of the method: as §2
The subject of experiment [15] is Klebsiella pneumoniae. As to the kind of experiment: Antimicrobial activity against Klebsiella pneumoniae 2878 strain expressing beta-lactamase VIM-19 by microdilution method. A digest of the protocol:
as §2

The subject of experiment [16] is Providencia stuartii. As to the kind of experiment: Antimicrobial activity against Providencia stuartii 6858 strain expressing beta-lactamase VIM-19 by microdilution method. The gist of the method:
as §2

Experiment [17] deals with Escherichia coli. As to the kind of experiment: Antimicrobial activity against Escherichia coli 2603 strain expressing beta-lactamase VIM-19 by microdilution method in presence of 0.4 mM EDTA. The gist of the method:
as §2

The subject of experiment [18] is Escherichia coli. The experiment is described as follows: Antimicrobial activity against Escherichia coli C600 2878 transconjugate expressing beta-lactamase VIM-19 by microdilution method in presence of 0.4 mM EDTA. The gist of the method: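 Rifampin-resistant E. coli C600 recipient mated with the clinical strain. Transconjugants were selected on agar with rifampin 300 μg/ml plus cefotaxime 0.5 μg/ml. MICs by dilution on Mueller-Hinton agar, inoculum 10^4 CFU per spot, CA-SFM interpretation. Inhibitor at a fixed level: clavulanic acid 2 μg/ml or EDTA 0.4 mM.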

Among the data in ChEMBL document CHEMBL1212777, “Novel VIM metallo-beta-lactamase variant from clinical isolates of Enterobacteriaceae from Algeria” (2010) are MIC values, retold here.

Converted amounts (≈) assume the structure as drawn.

For the compound `CC(C)(O/N=C(\C(=O)N[C@@H]1C(=O)N2C(C(=O)[O-])=C(C[n+]3ccccc3)CS[C@H]12)c1csc(N)n1)C(=O)O` [CEFTAZIDIME], the MIC with Escherichia coli [1] stood at 32 µg/mL (≈ 58.5 µM); in the experiment with Klebsiella pneumoniae [2] it was 64 µg/mL (≈ 117 µM); in the experiment with Providencia stuartii [3] it was 4 µg/mL; in the experiment with Klebsiella pneumoniae [4] it was 8 µg/mL; with Escherichia coli [5], 8 µg/mL; in the experiment with Escherichia coli [6] it was 0.12 µg/mL (≈ 0.22 µM). The MIC turned out to be 0.12 µg/mL in the experiment on Escherichia coli [7]; 0.12 µg/mL in the experiment on Escherichia coli [8]; 8 µg/mL with Klebsiella pneumoniae [9]; 128 µg/mL (≈ 234 µM) with Escherichia coli [10]; 128 µg/mL in the experiment on Escherichia coli [11]; 128 µg/mL (≈ 234 µM) with Escherichia coli [12]. Besides, the MIC with Escherichia coli [13] amounted to 32 µg/mL (≈ 58.5 µM); in the experiment on Escherichia coli [14], 512 µg/mL (≈ 937 µM); against Klebsiella pneumoniae [15], 128 µg/mL (≈ 234 µM); in the experiment on Providencia stuartii [16], 64 µg/mL (≈ 117 µM); in the experiment with Escherichia coli [17], 16 µg/mL.

Turning to `CO/N=C(\C(=O)N[C@@H]1C(=O)N2C(C(=O)O)=C(COC(N)=O)CS[C@H]12)c1ccco1` [CEFUROXIME], the MIC against Escherichia coli [1] was 512 µg/mL (≈ 1210 µM); in the experiment on Klebsiella pneumoniae [2] it was 1020 µg/mL (≈ 2410 µM); against Escherichia coli [6], 4 µg/mL (≈ 9.43 µM); in the experiment with Escherichia coli [10], more than 1020 µg/mL; in the experiment with Escherichia coli [12], 1020 µg/mL (≈ 2410 µM); against Escherichia coli [13], 1020 µg/mL (≈ 2410 µM). The values for the MIC against Escherichia coli [14], against Klebsiella pneumoniae [15] and with Providencia stuartii [16] were more than 1020 µg/mL, 1020 µg/mL (≈ 2410 µM) and 1020 µg/mL (≈ 2410 µM), respectively.

In the case of `CC(=O)OCC1=C(C(=O)O)N2C(=O)[C@@H](NC(=O)Cc3cccs3)[C@H]2SC1` [CEPHALOTHIN], the MIC is 1020 µg/mL (≈ 2580 µM) against Escherichia coli [1]; 2050 µg/mL (≈ 5170 µM) against Klebsiella pneumoniae [2]; 4 µg/mL (≈ 10.1 µM) against Escherichia coli [6]; 2050 µg/mL (≈ 5170 µM) against Escherichia coli [10]; 2050 µg/mL (≈ 5170 µM) in the experiment with Escherichia coli [12]; 1020 µg/mL (≈ 2580 µM) with Escherichia coli [13]. Besides, the MIC against Escherichia coli [14], in the experiment on Klebsiella pneumoniae [15] and in the experiment with Providencia stuartii [16] was more than 2050 µg/mL in each case.

As for `C[C@@H](O)[C@H]1C(=O)N2C(C(=O)O)=C(SCCNC=N)C[C@H]12` [IMIPENEM ANHYDROUS], the MIC was 4 µg/mL (≈ 13.4 µM) with Escherichia coli [1]; 4 µg/mL (≈ 13.4 µM) in the experiment on Klebsiella pneumoniae [2]; less than 0.12 µg/mL in the experiment on Escherichia coli [18]; 0.5 µg/mL in the experiment on Providencia stuartii [3]; less than 0.12 µg/mL with Klebsiella pneumoniae [4]; less than 0.12 µg/mL with Escherichia coli [5]. In addition, the MIC in the experiment on Escherichia coli [7] was less than 0.12 µg/mL; with Escherichia coli [8], less than 0.12 µg/mL; in the experiment with Klebsiella pneumoniae [9], 0.5 µg/mL; against Escherichia coli [10], 16 µg/mL (≈ 53.4 µM); in the experiment with Escherichia coli [11], 0.5 µg/mL; in the experiment with Escherichia coli [12] it was 8 µg/mL (≈ 26.7 µM). Further, the MIC in the experiment on Escherichia coli [13] amounted to 16 µg/mL (≈ 53.4 µM); against Escherichia coli [14] it was 32 µg/mL (≈ 107 µM); with Klebsiella pneumoniae [15], 64 µg/mL (≈ 214 µM); against Providencia stuartii [16] it was 16 µg/mL (≈ 53.4 µM); with Escherichia coli [17], 0.25 µg/mL.

In the case of `C[C@@H](O)[C@H]1C(=O)N2C(C(=O)O)=C(S[C@@H]3CN[C@H](C(=O)N(C)C)C3)[C@H](C)[C@H]12` [MEROPENEM], the MIC in the experiment on Escherichia coli [1] is 1 µg/mL (≈ 2.61 µM); against Klebsiella pneumoniae [2], 4 µg/mL (≈ 10.4 µM); with Escherichia coli [18], less than 0.12 µg/mL; with Providencia stuartii [3] it was less than 0.12 µg/mL; with Klebsiella pneumoniae [4] it was less than 0.12 µg/mL; in the experiment with Escherichia coli [5], less than 0.12 µg/mL. The MIC against Escherichia coli [6] was less than 0.12 µg/mL; in the experiment with Escherichia coli [7], less than 0.12 µg/mL; in the experiment with Escherichia coli [8], less than 0.12 µg/mL; with Klebsiella pneumoniae [9], less than 0.12 µg/mL; in the experiment with Escherichia coli [10] it was 8 µg/mL (≈ 20.9 µM); in the experiment with Escherichia coli [11], less than 0.12 µg/mL. Besides, the MIC is 8 µg/mL (≈ 20.9 µM) against Escherichia coli [12]; 8 µg/mL (≈ 20.9 µM) in the experiment with Escherichia coli [13]; 16 µg/mL (≈ 41.7 µM) in the experiment with Escherichia coli [14]; 32 µg/mL (≈ 83.4 µM) in the experiment on Klebsiella pneumoniae [15]; 8 µg/mL (≈ 20.9 µM) with Providencia stuartii [16]; less than 0.12 µg/mL in the experiment on Escherichia coli [17].

Take `CC1(C)S[C@@H]2[C@H](NC(=O)[C@H](C(=O)O)c3ccsc3)C(=O)N2[C@H]1C(=O)O` [TICARCILLIN]: the MIC was more than 2050 µg/mL against Escherichia coli [1]; more than 2050 µg/mL in the experiment with Klebsiella pneumoniae [2]; 2 µg/mL (≈ 5.2 µM) in the experiment on Escherichia coli [6]; more than 2050 µg/mL in the experiment on Escherichia coli [10]; more than 2050 µg/mL in the experiment on Escherichia coli [12]; more than 2050 µg/mL against Escherichia coli [13]. Also, the MIC in the experiment with Escherichia coli [14], against Klebsiella pneumoniae [15] and with Providencia stuartii [16] was more than 2050 µg/mL each time.
